Sampled rows, rich in hits. Any-hit rate of the full collection: about 2.9%.
SENP1 FRET inh = human SENP1 catalytic domain inhibitors, primary screen, biochemical, FRET, uHTS | Sentrin-specific protease 1 (Homo sapiens), Q9P0U3 | recombinant SENP1 catalytic domain, CyPet-SUMO1-YPet FRET cleavage | inhibition, % at 10 µM | 360,000 tested, 0.21% active;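 active = inhibition at least 30% at 10 µM, raw YFP signal under a set limit, fluorescence ratio 0.5 to 1.5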;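 also: 0% = enzyme with DMSO and 100% = no enzyme wells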
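Material: hSENP1 catalytic domain, recombinant; medium: Tris pH 8 with BME, BSA, NP40 and catalase; compound: single concentration of 10 µM compound, 0.5% DMSO final; technique: FRET read of cyan and yellow fluorescence; timing: 50 min enzyme reaction, room temperature, light-protected; reagent: SFCypet-SUMO1-SFYpet substrate at 25 nM; control set: no-enzyme low, enzyme-DMSO high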
SENP8 block-1 = human SENP8 protease inhibitors, primary screen, biochemical, fluorescence, Nedd8 protein substrate, uHTS; Sentrin-specific protease 8 (Homo sapiens), Q96LD8; recombinant SENP8; inhibition, % at 20 µM; 360,000 tested, 0.64% active; AID 602440, 2012; in the data active = inhibition mostly above about 40%, no sharp cut-off; inactive = mostly below about 27%
SENP6 block = SENP6 protease inhibitors, primary screen, biochemical, luminescence, uHTS; inhibition, % at 10 µM; Sentrin-specific protease 6 (Homo sapiens), Q9GZR1; Recombinant SENP6 catalytic domain, aminoluciferin luminescence; 330,000 tested, 1.8% active;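 active = inhibition above about 50% at the single tested dose, limit read from the data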;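 also: plate controls were DMSO wells with enzyme for no effect and DMSO wells lacking enzyme for full effect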
SENP8 block-2 = SENP8 protease inhibitors, primary screen, biochemical, luminescence. inhibition, % at 10 µM. purified SENP8, Z-RLRGG-aminoluciferin cleavage. 330,000 tested, 1.2% active. AID 2540, 2010; in the data active = inhibition above about 50%
Apaf-1 inh = inhibitors of human Apaf-1 apoptosome, primary screen, biochemical, DEVD-Rh110 fluorescence, uHTS; Apoptotic protease-activating factor 1 (Homo sapiens), O14727; reconstituted apoptosome caspase-3 activity; inhibition, % at 20 µM; 330,000 tested, 0.71% active; AID 489030, 2010; active = inhibition of at least 40% at 20 µM;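 also: plate controls were DMSO wells for no effect and DEVD-CHO caspase inhibitor wells for full effect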
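Assay system – apoptosome proteins · Medium – Hepes buffer, pH 7.5 · Also added – cytochrome c with DEVD-Rh110 · Timing – 30 min compound preincubation, 50 min activation, room temperature · Detection – Rh110 fluorescence, excitation 480 nm, emission 540 nm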
SENP7 block = SENP7 protease inhibitors, primary screen, biochemical, luminescence, uHTS. Sentrin-specific protease 7 (Homo sapiens), Q9BQF6. recombinant SENP7, Z-RLRGG-aminoluciferin luminescence, 40 min. inhibition, % at 5 µM. 330,000 tested, 1.5% active. AID 434973, 2010;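 active = inhibition above about 50% at the single test dose, limit read from the data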;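 also: plate controls were DMSO with enzyme for no effect and no enzyme buffer wells for full effect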
Target sequence (Q9BQF6 706-1050 limits assumed): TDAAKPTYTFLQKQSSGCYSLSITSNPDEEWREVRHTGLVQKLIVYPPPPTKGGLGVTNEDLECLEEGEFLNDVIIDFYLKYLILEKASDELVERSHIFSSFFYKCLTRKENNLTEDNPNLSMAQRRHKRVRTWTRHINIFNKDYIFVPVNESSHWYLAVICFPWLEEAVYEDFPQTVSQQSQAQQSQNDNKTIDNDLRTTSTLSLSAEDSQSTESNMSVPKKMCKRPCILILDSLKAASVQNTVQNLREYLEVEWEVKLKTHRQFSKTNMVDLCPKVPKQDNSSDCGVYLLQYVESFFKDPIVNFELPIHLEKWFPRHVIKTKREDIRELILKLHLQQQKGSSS
SENP8 conf = SENP8 protease inhibitors, retest, confirmation, biochemical, luminescence, single concentration | Recombinant SENP8, Z-RLRGG-aminoluciferin luminescence, 60 min | shares compounds with SENP7 block | 6,200 tested, 40% active | inhibition, % at 12.5 µM;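 active = mean inhibition across replicates above about 50%, limit read from the data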
SENP6 confirm = SENP6 protease inhibitors, confirmation, biochemical, luminescence, single concentration. shares compounds with SENP7 block. recombinant SENP6, Z-RLRGG-aminoluciferin luminescence. inhibition, % at 12.5 µM. 6,200 tested, 58% active. AID 488915, 2010
SENP7 conf = SENP7 protease inhibitors, retest, confirmation, biochemical, luminescence, single concentration | inhibition, % at 12.5 µM | AID 488917, 2010 | 6,200 tested, 69% active | recombinant SENP7, Z-RLRGG-aminoluciferin luminescence, 40 min | shares compounds with SENP7 block
Casp3 SENP sel = caspase-3 protease inhibitors, confirmation, selectivity assay for SENP inhibitor project, biochemical, single concentration. shares compounds with SENP7 block. purified caspase-3, Z-DEVD-aminoluciferin luminescence, 60 min. inhibition, % at 12.5 µM. 6,200 tested, 60% active;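 active = mean inhibition above about 50%, limit read from the data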;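 also: plate controls were enzyme with DMSO for no effect and wells without caspase-3 for full effect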
Luc interf = counter-screen for SENP inhibitors: luminescence interference | Pre-incubated SENP8/Z-RLRGG-aminoluciferin, luciferase luminescence interference | inhibition, % at 12.5 µM | shares compounds with SENP7 block | 6,200 tested, 39% active;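 active = mean inhibition above about 50% when retested at one dose, limit read from the data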;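 also: plate controls were DMSO wells with completed reaction for no effect and substrate without enzyme for full effect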
* hit, by the source's call; i = inactive; . = not tested or not shown.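 The calls were made as follows, unless noted: active = mean inhibition above about 50% in the one-dose retest (limit read from the data); inactive = the rest.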

SMILES	SENP1 FRET inh	SENP8 block-1	SENP6 block	SENP8 block-2	Apaf-1 inh	SENP7 block	SENP8 conf	SENP6 confirm	SENP7 conf	Casp3 SENP sel	Luc interf
CCOC(=O)CSc1ccc(-c2nc3ccccc3[nH]2)cn1	-1	i	27	-4	17	15	.	.	.	.	.
Cc1c(N=Cc2nc3ccccc3[nH]2)c(=O)n(-c2ccccc2)n1C	-1	22	-5	16	6	1	.	.	.	.	.
Cc1ccc(CNC(=O)c2ccc3c(=O)n(CC4CCCO4)c(=S)[nH]c3c2)cc1 (centres undefined)	0	9	-15	-2	11	14	.	.	.	.	.
COC(=O)c1ccc(OCC(=O)c2ccccc2)cc1	2	14	35	26	1	57*	52*	51*	84*	73*	62*
O=C(C#Cc1ccccc1)c1ccccc1	2	18	.	.	.	.	.	.	.	.	.
Cc1ccccc1-c1nc2cc(Cl)ccc2o1	-2	10	16	58*	10	81*	10	69*	94*	44	13
O=C(O)c1cccc(N/N=C/c2ccc(-c3ccccc3)cc2)c1	-17	-65	.	.	.	.	.	.	.	.	.
O=C(COC(=O)Cn1[nH]c(=O)c2ccccc2c1=O)NNC(=O)c1ccc(Br)cc1	2	8	5	-2	3	1	.	.	.	.	.
CCCc1[nH]n(-c2nc3ccccc3s2)c(=O)c1C=NCCN1CCOCC1	-1	23	51*	34	-3	36	56*	40	52*	60*	55*
Cc1[nH]n(-c2ccc([N+](=O)[O-])cc2)c(=O)c1C=NCCN1CCN(C(=O)c2ccccc2)CC1	6	28	88*	70*	3	90*	27	44	31	67*	59*
COc1ccc(C(=O)COC(=O)c2n[nH]c3ccccc23)c(OC)c1	1	-4	51*	25	21	21	43	37	69*	32	35
Cc1ccc2[nH]c(=O)c(-c3noc(CC(C)C)n3)cc2c1	0	-460	-7	-9	-8	-9	.	.	.	.	.
CCCCN(C)C(=O)c1sc(=O)n(Cc2ccccc2C#N)c1C	3	1	.	.	.	.	.	.	.	.	.
COc1ccc(NC(=O)c2ccc3nc(C)sc3c2)cc1	0	10	10	-26	-4	13	.	.	.	.	.
CCOc1ccc(N=NC2C(=O)N(C(N)=S)N=C2C)cc1 (centres undefined)	5	14	97*	93*	-5	88*	71*	97*	102*	97*	90*
Cc1cccc(CN2CCN(C3CN(C4CCCCC4)S(=O)(=O)C3)CC2)c1 (centres undefined)	3	17	.	.	.	.	.	.	.	.	.
COc1ccc(N2CCN(CC(=O)Nc3ccccc3C(=O)NCc3ccccc3)CC2)cc1	-3	18	11	-7	6	5	.	.	.	.	.
